What all share (format): cell-based
One assay has as its system cytochrome c. In words: Mitochondrial cyt c release, immunofluorescence. As to conditions: MDAMB-231, compound at IC50, 24 hours. A digest of the protocol:
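Mitochondria were labelled with MitoTracker Red (200 nM, 45 min), and cytochrome c was immunostained with an anti-cyt c antibody followed by FITC anti-mouse secondary (4 h, 37 °C). Coverslips were mounted and examined by fluorescence microscopy for cyt c relocation.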

The subject of a further assay is caspase-9. In words: Caspase-9 activity assay. The settings on record: MDAMB-231, compound at IC50, 24 hours, vs untreated.
For a further assay, the target named is PKCα (Homo sapiens, UniProt P17252). Description: Immunoblotting to detect PKCα translocation from cytosol to plasma membrane. As to conditions: MDAMB-231, compound at IC50, 30 minutes, cytosolic PKCα normalized to 100%. (A western blot detects proteins with antibodies after separation by electrophoresis.)
For assay [1], the system named is MCF-7 breast cancer cells. Description: MTT viability assay, MCF-7. The settings on record: Homo sapiens, MCF7, 48 h, read-out: Anticancer activity (IC50 ± SD) MCF-7. In general terms: Formazan colour is commonly taken as a measure of viable cells.
The subject of the next assay is MDAMB-231 cells. In words: DNA fragmentation.
A further assay has as its system caspase-3. Description: Caspase-3 activity assay. The settings on record: MDAMB-231, compound at IC50, 24 hours, vs untreated.

≈ marks a conversion by molar mass, not a printed value. Entries after “also recorded” stand apart in the source; their conditions may differ.

A word on the IC50: it is the midpoint of a concentration-inhibition curve.

On to `COc1cc(/C=C/C(=O)CC(=O)/C=C/c2ccc(O)c(OC)c2)ccc1O` [Curcumin], for which, in the assay on cytochrome c, the “release of cyt c from mitochondria to cytosol” value is “release of cyt c”. For the same molecule, the “increase in caspase-9 activity” value in the assay with caspase-9 is on record as 35%. Moreover, at PKCα, the “translocation of PKC from cytosol to the plasma membrane” value was 17%±1.9%. The IC50 in assay [1] turned out to be 5 ± 0.8 µg/mL (≈ 13.6 µM). The “genomic DNA fragmentation” value in the assay with MDAMB-231 cells (MDAMB-231, compound at IC50, 12 hours, agarose gel) is recorded as “produced distinct DNA fragments; also recorded: showed DNA fragments of different sizes”. Besides, in the assay with MDAMB-231 cells (MDAMB-231 preincubated with NAC (5 mM)), the “genomic DNA fragmentation in presence of NAC” value is listed as “intact gDNA with no visible appearance of DNA fragments”. The “increase in caspase-3 activity” value with caspase-3 was 65%.
